Results taken from ChEMBL document CHEMBL1124223, “1-Substituted 7-[3-[(ethylamino)methyl]-1-pyrrolidinyl]-6,8- difluoro-1,4-dihydro-4-oxo-3-quinolinecarboxylic acids. New quantitative structure-activity relationships at N1 for the quinolone antibacterials” (1988).
In brackets after ≈: the same amount, converted by molar mass.

Legend:
[1] = tested on: Escherichia coli; experiment: Minimum inhibitory concentration against Escherichia coli (H560); type: functional
In short: (§1)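 MICs were determined by standard microtitration against a panel of 11 bacterial strains. Aqueous stock solutions were prepared with 0.1 N sodium or potassium hydroxide.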

[2] = tested on: Escherichia coli; experiment: Minimum inhibitory concentration against Escherichia coli (vogel); type: functional; in short: as §1
[3] = tested on: Enterobacter cloacae; experiment: Minimum inhibitory concentration against Enterobacter cloacae. (MA2446).; type: functional
[4] = target: DNA gyrase (Escherichia coli) (UniProt P0AES6+P0AES4); experiment: Concentration required for 50% inhibition of gyrase.; type: protein-complex assay
In short: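 DNA gyrase inhibition: the drug concentration (µg/mL) giving 50% inhibition (I50) was recorded, along with the lowest concentration inducing gyrase-mediated DNA cleavage. Data come from duplicate experiments with ±50% reproducibility.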

[5] = tested on: Klebsiella pneumoniae; experiment: Minimum inhibitory concentration against Klebsiella pneumoniae (MGH-2); type: functional; in short: as §1
[6] = tested on: Pseudomonas aeruginosa; experiment: Minimum inhibitory concentration against Pseudomonas aeruginosa. (UI-18); type: functional; in short: as §1
[7] = tested on: Providencia rettgeri; experiment: Minimum inhibitory concentration against Providencia rettgeri. (M1771); type: functional; in short: as §1
[8] = tested on: Streptococcus pyogenes; experiment: Minimum inhibitory concentration against Streptococcus pyogenes (C203).; type: functional; in short: as §1
[9] = tested on: Staphylococcus aureus; experiment: Minimum inhibitory concentration against Staphylococcus aureus (H-228).; type: functional; in short: as §1
[10] = tested on: Staphylococcus aureus; experiment: Minimum inhibitory concentration against Staphylococcus aureus (UC76).; type: functional; in short: as §1
[11] = tested on: Streptococcus pneumoniae; experiment: Minimum inhibitory concentration against Streptococcus pneumoniae (SV-1).; type: functional; in short: as §1
[12] = tested on: Enterobacter; experiment: Minimum inhibitory concentration against gram-negative enterobacteriaceae.; type: functional
In short: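 This value is the geometric mean of microtitration MICs for the Gram-negative Enterobacteriaceae strains in the 11-organism panel. Aqueous stocks were prepared in 0.1 N sodium or potassium hydroxide.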

[13] = tested on: Enterococcus faecalis; experiment: Minimum inhibitory concentration against Streptococcus faecalis (MGH-2).; type: functional; in short: as §1
[14] = tested on: Mus musculus; experiment: In vivo activity against Pseudomonas aeruginosa (po); type: functional; conditions: read-out: PD50
In short: (§2)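 Median protective dose (PD50, mg/kg) measured in acute, lethal, systemic infections in female Charles River CD-1 mice. A single dose of compound was given at the time of bacterial challenge. Aqueous stock solutions were made with 0.1 N sodium or potassium hydroxide.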

[15] = tested on: Mus musculus; experiment: In vivo activity against Pseudomonas aeruginosa (sc); type: functional; conditions: read-out: PD50; in short: as §2
[16] = tested on: Mus musculus; experiment: In vivo activity against Streptococcus pneumoniae (po); type: functional; conditions: read-out: PD50; in short: as §2
[17] = tested on: Mus musculus; experiment: In vivo activity against Streptococcus pneumoniae (sc); type: functional; conditions: read-out: PD50; in short: as §2
[18] = tested on: Mus musculus; experiment: In vivo activity against Streptococcus pyogenes (po); type: functional; conditions: read-out: PD50; in short: as §2
[19] = tested on: Mus musculus; experiment: In vivo activity against Streptococcus pyogenes (sc); type: functional; conditions: read-out: PD50; in short: as §2
[20] = tested on: Mus musculus; experiment: In vivo activity against Escherichia coli (po); type: functional; conditions: read-out: PD50; in short: as §2
[21] = tested on: Mus musculus; experiment: In vivo activity against Escherichia coli (sc); type: functional; conditions: read-out: PD50; in short: as §2

Row | Compound | MIC [1] [µg/mL] | MIC [2] [µg/mL] | MIC [3] [µg/mL] | IC50 [4] [µg/mL] | MIC [5] [µg/mL] | MIC [6] [µg/mL] | MIC [7] [µg/mL] | MIC [8] [µg/mL] | MIC [9] [µg/mL] | MIC [10] [µg/mL] | MIC [11] [µg/mL] | MIC [12] [µg/mL] | MIC [13] [µg/mL] | further results
1 | CCNCC1CCN(c2c(F)cc3c(=O)c(C(=O)O)cn(C4CC4C)c3c2F)C1 (configuration not stated) | 0.8 (≈ 1.97 µM) | 0.8 (≈ 1.97 µM) | 1.6 (≈ 3.95 µM) | 13 (≈ 32.1 µM) | 1.6 (≈ 3.95 µM) | 6.3 (≈ 15.5 µM) | 6.3 (≈ 15.5 µM) | 0.8 (≈ 1.97 µM) | 0.8 (≈ 1.97 µM) | 0.2 (≈ 0.493 µM) | 0.8 (≈ 1.97 µM) | 1.59 (≈ 3.92 µM) | 0.4 (≈ 0.987 µM) | 
2 | CCNCC1CCN(c2c(F)cc3c(=O)c(C(=O)O)cn(OC)c3c2F)C1 (configuration not stated) | 0.4 (≈ 1.05 µM) | 0.4 (≈ 1.05 µM) | 0.4 (≈ 1.05 µM) | 27 (≈ 70.8 µM) | 0.2 (≈ 0.524 µM) | 6.3 (≈ 16.5 µM) | 1.6 (≈ 4.2 µM) | 0.8 (≈ 2.1 µM) | 0.8 (≈ 2.1 µM) | 0.2 (≈ 0.524 µM) | 0.8 (≈ 2.1 µM) | 0.46 (≈ 1.21 µM) | 0.8 (≈ 2.1 µM) | 
3 | CCNCC1CCN(c2c(F)cc3c(=O)c(C(=O)O)cn(-c4ccccc4)c3c2F)C1 (configuration not stated) | 0.8 (≈ 1.87 µM) | 1.6 (≈ 3.74 µM) | 1.6 (≈ 3.74 µM) | 29 (≈ 67.8 µM) | 1.6 (≈ 3.74 µM) | 6.3 (≈ 14.7 µM) | 6.3 (≈ 14.7 µM) | 1.6 (≈ 3.74 µM) | 0.8 (≈ 1.87 µM) | 0.2 (≈ 0.468 µM) | 1.6 (≈ 3.74 µM) | 1.83 (≈ 4.28 µM) | 0.8 (≈ 1.87 µM) | 
4 | CN1CCN(c2cc3c(cc2F)c(=O)c(C(=O)O)cn3-c2ccc(F)cc2)CC1 [DIFLOXACIN] | 0.05 (≈ 0.125 µM) | 0.4 (≈ 1 µM) | 0.8 (≈ 2 µM) |  | 0.4 (≈ 1 µM) | 0.8 (≈ 2 µM) | 1.6 (≈ 4.01 µM) | 1.6 (≈ 4.01 µM) | 1.6 (≈ 4.01 µM) | 0.4 (≈ 1 µM) | 1.6 (≈ 4.01 µM) | 0.4 (≈ 1 µM) | 3.1 (≈ 7.76 µM) | ED50 [14]: 14 mg/kg; ED50 [15]: 14 mg/kg; ED50 [16]: 16 mg/kg; ED50 [17]: 13 mg/kg; ED50 [18]: 7 mg/kg; ED50 [19]: 7 mg/kg; ED50 [20]: 2 mg/kg; ED50 [21]: 2 mg/kg
5 | CCNCC1CCN(c2c(F)cc3c(=O)c(C(=O)O)cn(C4CCC4)c3c2F)C1 (configuration not stated) | 0.1 (≈ 0.247 µM) | 0.2 (≈ 0.493 µM) | 0.4 (≈ 0.987 µM) | 26 (≈ 64.1 µM) | 0.4 (≈ 0.987 µM) | 3.1 (≈ 7.65 µM) | 3.1 (≈ 7.65 µM) | 0.2 (≈ 0.493 µM) | 0.1 (≈ 0.247 µM) | 0.05 (≈ 0.123 µM) | 0.1 (≈ 0.247 µM) | 0.4 (≈ 0.987 µM) | 0.2 (≈ 0.493 µM) | 
6 | CCNCC1CCN(c2c(F)cc3c(=O)c(C(=O)O)cn(-c4nccs4)c3c2F)C1 (configuration not stated) | 3.1 (≈ 7.14 µM) | 1.6 (≈ 3.68 µM) | 1.6 (≈ 3.68 µM) | 30 (≈ 69 µM) | 3.1 (≈ 7.14 µM) | 25 (≈ 57.5 µM) | 12.5 (≈ 28.8 µM) | 6.3 (≈ 14.5 µM) | 25 (≈ 57.5 µM) | 1.6 (≈ 3.68 µM) | 12.5 (≈ 28.8 µM) | 3.14 (≈ 7.23 µM) | 6.3 (≈ 14.5 µM) | 
7 | CCNCC1CCN(c2c(F)cc3c(=O)c(C(=O)O)cn(CCF)c3c2F)C1 (configuration not stated) | 0.1 (≈ 0.252 µM) | 0.1 (≈ 0.252 µM) | 0.2 (≈ 0.503 µM) | 7.5 (≈ 18.9 µM) | 0.4 (≈ 1.01 µM) | 1.6 (≈ 4.03 µM) | 0.8 (≈ 2.01 µM) | 0.1 (≈ 0.252 µM) | 0.4 (≈ 1.01 µM) | 0.1 (≈ 0.252 µM) | 0.1 (≈ 0.252 µM) | 0.23 (≈ 0.579 µM) | 0.2 (≈ 0.503 µM) | 
8 | CCNCC1CCN(c2c(F)cc3c(=O)c(C(=O)O)cn(CC4CC4)c3c2F)C1 (configuration not stated) | 0.8 (≈ 1.97 µM) | 0.8 (≈ 1.97 µM) | 3.1 (≈ 7.65 µM) | 30 (≈ 74 µM) | 1.6 (≈ 3.95 µM) | 25 (≈ 61.7 µM) | 12.5 (≈ 30.8 µM) | 0.4 (≈ 0.987 µM) | 0.2 (≈ 0.493 µM) | 0.1 (≈ 0.247 µM) | 0.8 (≈ 1.97 µM) | 2.09 (≈ 5.15 µM) | 0.8 (≈ 1.97 µM) | 
9 | CNn1cc(C(=O)O)c(=O)c2cc(F)c(N3CCN(C)CC3)cc21 [AMIFLOXACIN] | 0.025 (≈ 0.0748 µM) | 0.1 (≈ 0.299 µM) |  |  | 0.2 (≈ 0.598 µM) | 0.8 (≈ 2.39 µM) | 0.2 (≈ 0.598 µM) | 12.5 (≈ 37.4 µM) | 1.6 (≈ 4.79 µM) | 0.4 (≈ 1.2 µM) | 12.5 (≈ 37.4 µM) | 0.1 (≈ 0.299 µM) | 3.1 (≈ 9.27 µM) | 
10 | CN1CCN(c2c(F)cc3c(=O)c(C(=O)O)cn(CCF)c3c2F)CC1 [FLEROXACIN] | 0.1 (≈ 0.271 µM) | 0.2 (≈ 0.542 µM) | 0.2 (≈ 0.542 µM) |  | 0.2 (≈ 0.542 µM) | 1.6 (≈ 4.33 µM) | 0.4 (≈ 1.08 µM) | 6.3 (≈ 17.1 µM) | 0.8 (≈ 2.17 µM) | 0.2 (≈ 0.542 µM) | 6.3 (≈ 17.1 µM) | 0.2 (≈ 0.542 µM) | 3.1 (≈ 8.39 µM) | 
11 | O=C(O)c1cn(C2CC2)c2cc(N3CCNCC3)c(F)cc2c1=O [CIPROFLOXACIN] | 0.025 (≈ 0.0754 µM) |  |  |  | 0.1 (≈ 0.302 µM) | 0.4 (≈ 1.21 µM) | 0.1 (≈ 0.302 µM) | 0.8 (≈ 2.41 µM) | 3.1 (≈ 9.36 µM) | 0.2 (≈ 0.604 µM) | 1.6 (≈ 4.83 µM) | 0.06 (≈ 0.181 µM) | 0.8 (≈ 2.41 µM) | ED50 [14]: 25 mg/kg; ED50 [15]: 5 mg/kg; ED50 [16]: > 100 mg/kg; ED50 [17]: 29 mg/kg; ED50 [18]: > 100 mg/kg; ED50 [19]: 20 mg/kg; ED50 [20]: 1 mg/kg; ED50 [21]: 0.3 mg/kg
